EBNA-1 inh = blocks EBNA-1 binding to DNA. EBNA-1 DNA binding, fluorescence polarization. inhibition, % at 14.8 µM. actives 0.34% (n = 300,000); in the data active means inhibition above about 28%
ZTA DNA inh = ZTA (EBV) inhibition in EBNA-1 counter-screen; P03206; ZTA-DNA binding, fluorescence polarization; inhibition, % at 11 µM; actives 0.15% (n = 320,000); AID 2234; in the data active means inhibition above about 33%
Target sequence (P03206 whole entry, looked up): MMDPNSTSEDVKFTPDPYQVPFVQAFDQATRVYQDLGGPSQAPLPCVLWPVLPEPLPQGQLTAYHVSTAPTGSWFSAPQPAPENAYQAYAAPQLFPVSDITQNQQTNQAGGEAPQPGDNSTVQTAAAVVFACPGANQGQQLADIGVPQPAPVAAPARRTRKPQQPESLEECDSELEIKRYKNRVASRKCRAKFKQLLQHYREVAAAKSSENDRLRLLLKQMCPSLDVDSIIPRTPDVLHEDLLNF
Apaf-1 inh = inhibitors of human Apaf-1 apoptosome; O14727; reconstituted apoptosome caspase-3 activity, DEVD-Rh110 fluorescence; inhibition, % at 20 µM; actives 0.71% (n = 330,000); AID 489030; active means inhibition of at least 40% at 20 µM
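Material: reconstituted apoptosome with Apaf-1, cytochrome c, caspase-9, procaspase-3, dATP; medium: pH 7.5 Hepes buffer with CHAPS, BSA, DTT; also added: cytochrome c and DEVD-Rh110 substrate; timing: 30 min plus 50 min, RT; signal: Rh110 fluorescence intensity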
M18AAP inhibitor = PfM18AAP enzyme inhibition; inhibition, % at 7.35 µM; actives 1.2% (n = 290,000); recombinant PfM18AAP, H-Glu-NHMec fluorogenic cleavage;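 active means inhibition above the campaign mean inhibition over all tested compounds plus 3 SD, cut at about 28% in these data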
PfG6PD inh = PfG6PD (Plasmodium falciparum) enzyme inhibition | PfGluPho enzyme, NADPH resazurin-diaphorase fluorescence | inhibition, % at 20 µM | actives 0.78% (n = 350,000) | AID 504690;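 active means inhibition reaching at least a set limit at 20 µM in the primary screen, cut at about 59% in these data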
UBC13 polyUb = human UBC13 polyubiquitination inhibition | inhibition, % at 20 µM | P61088 | UBC13 polyubiquitin chain formation, TR-FRET | actives 0.47% (n = 330,000); in the data active means inhibition above about 45%, passing the limit was not always enough
Target sequence (P61088 whole entry, looked up): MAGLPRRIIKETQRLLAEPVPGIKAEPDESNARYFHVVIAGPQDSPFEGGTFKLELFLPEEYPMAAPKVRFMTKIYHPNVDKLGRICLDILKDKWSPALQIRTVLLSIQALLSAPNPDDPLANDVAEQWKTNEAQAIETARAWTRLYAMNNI
Each line names hits and unclear results; the compound was inactive in the other large screens. Only some compounds are listed: those with a hit (about 2.9% of all), similar ones and a draw of the others.

COC1=C(N)C(=O)c2nc(-c3nc(C(=O)O)c(C)c(-c4ccc(OC)c(OC)c4O)c3N)ccc2C1=O	Apaf-1 inh 84, PfG6PD inh 93 (no result: EBNA-1 inh, ZTA DNA inh)
CN(C(=O)COC(=O)c1ccc2ccccc2n1)C1CCS(=O)(=O)C1 (stereo unspecified)	EBNA-1 inh active, ZTA DNA inh active
CCNC(=S)NNC(=O)c1csc(CC)c1	M18AAP inhibitor 31
CCNC(=S)NNC(=O)CC(C)C	none
Cc1ccc(C(=O)c2coc3ccc(O)cc23)cc1	none (no result: EBNA-1 inh, ZTA DNA inh)
CC1(C)NC(=O)N(CC(=O)OCC(=O)c2ccc(F)cc2)C1=O	EBNA-1 inh 102 (no result: M18AAP inhibitor)
Cn1c(/N=C/c2c(O)ccc3ccccc23)nc2ccccc21	PfG6PD inh 76 (no result: Apaf-1 inh, UBC13 polyUb)
Cc1cc(C)nc(N/N=C/c2c[nH]c3ccccc23)n1	none
CCc1cc(C(=O)NNC(=S)NCc2ccccc2)cs1	none
CCCc1cc(=O)oc2c3c(cc(OCC(=O)N[C@@H](C)C(=O)O)c12)OC(C)(C)CC3	none
Cc1ccccc1CNC(=O)Nc1ccc(Cl)cc1	none
CC(NC(=O)c1ccccc1Cl)C(=O)OCc1cn2cc(Cl)ccc2n1 (stereo unspecified)	none (no result: EBNA-1 inh, ZTA DNA inh, M18AAP inhibitor)
COCCN1C(=S)N[C@@H](c2cccc(F)c2)C(C(=O)OC)=C1C	Apaf-1 inh 57.4, UBC13 polyUb 85.6 (no result: PfG6PD inh)
COc1ccc(OC)c(-c2csc(NC(=O)COC(=O)c3ccc(NC(=O)CC#N)cc3)n2)c1	none (no result: EBNA-1 inh, M18AAP inhibitor)
COc1ccc(-c2ccn(-c3cccc(F)n3)n2)cc1	M18AAP inhibitor 32 (no result: EBNA-1 inh, ZTA DNA inh)
Cc1ccccc1C(=O)NNc1ccc(-c2csnn2)cc1	M18AAP inhibitor 30
CCC(CC)c1nnc(NC(=O)COc2ccc3c(c2)OCO3)s1	M18AAP inhibitor 30
S=c1[nH]nc(-c2ccccc2Br)n1Cc1ccccc1	M18AAP inhibitor 31
CC1CCc2c(sc(N)c2C(N)=O)C1 (stereo unspecified)	M18AAP inhibitor 29
Cc1ccccc1NC(=O)c1ccc2nc(N3CCOCC3)sc2c1	none
Cc1cccc(OCC(=O)NC(=S)NNC(=O)c2ccncc2)c1	M18AAP inhibitor 45, PfG6PD inh 77
Cc1ccc(-c2nn3c(C)nnc3c3ccccc23)cc1S(=O)(=O)NCCO	none
COc1ccc(OC)c(NC(=O)c2c(NC(=O)CCC(=O)O)sc3c2CCCCC3)c1	M18AAP inhibitor 37
COc1ccc(S(=O)(=O)N/N=C\c2ccccc2F)cc1	none
CN(C)c1ccc(-c2ccc([C@H]3[C@@H]4C=CCC[C@@]4(C)C(=O)N3Cc3ccccc3)c(F)c2)cc1	none (no result: M18AAP inhibitor)
COc1ccc(S(=O)(=O)NCC2CCC(C(=O)O)CC2)cc1 (stereo unspecified)	none
S=c1nc(-c2ccccc2)[nH]n1-c1ccccc1	none (no result: Apaf-1 inh, UBC13 polyUb)
CCCCCCCCC[n+]1cccc2c3ccccc3ccc21	none
CCOc1ccccc1/C=N/n1c(COc2ccccc2)n[nH]c1=S	M18AAP inhibitor 31
CCc1ccc(-c2cc(C)no2)cc1S(=O)(=O)NCc1ccccc1OC	none
O=C(CN1C(=O)S/C(=C\c2cccc(Cl)c2)C1=O)NC1C=CS(=O)(=O)C1 (stereo unspecified)	none
Cc1c(CCC(=O)NCCCn2ccnc2)c(=O)oc2c(C)c3oc4c(c3cc12)CCCC4	UBC13 polyUb 53
O=C(Nc1nc(-c2ccco2)cs1)c1ccccc1	none
Cc1nnc(N/N=C/c2c[nH]c3ccccc23)[nH]c1=O	M18AAP inhibitor 29
CCN(CC)S(=O)(=O)c1ccc(C(=O)/C=C/c2ccc(-c3ccc([N+](=O)[O-])cc3)o2)cc1	M18AAP inhibitor 28
Cc1ccc(NC(=O)CCCN2C(=O)NC(C)(C)C2=O)cc1	none (no result: EBNA-1 inh, M18AAP inhibitor)
Cc1ccc(-c2nc3ccccc3c(=O)n2CCCN2CCOCC2)cc1	none
O=C(CCCCn1cnc2c(=S)nc[nH]c21)Nc1ccc(C(=O)O)cc1	none (no result: EBNA-1 inh, ZTA DNA inh, Apaf-1 inh, M18AAP inhibitor, UBC13 polyUb)
CCOC(=O)C1=C(Cc2ccc(OC)cc2)C(=O)c2ccccc2C1=O	PfG6PD inh 95.5 (no result: EBNA-1 inh, ZTA DNA inh, Apaf-1 inh, UBC13 polyUb)
COc1ccc(-c2cc(-n3c(C(F)(F)F)nc4ccccc43)n(CCC#N)n2)cc1	none
O=C1NC(=S)S/C1=C\c1ccc(SCc2ccco2)o1	ZTA DNA inh 92.4, M18AAP inhibitor 36.6 (no result: Apaf-1 inh, UBC13 polyUb)
O=C(O)c1ccc2ncsc2c1	M18AAP inhibitor 62.4
CCC(=O)c1ccc(OCC(O)CN2CCN(S(=O)(=O)c3ccc(NC(C)=O)cc3)CC2)cc1 (stereo unspecified)	none
O=C(CSc1nc2[nH]ncc2c(=O)n1-c1ccccc1)N1CCCCCC1	M18AAP inhibitor 34 (no result: PfG6PD inh)
Cn1nccc1C(=O)N/N=C/c1c(O)ccc2ccccc12	M18AAP inhibitor 28
O=C(NCC(=O)N(c1ccccc1F)C(C(=O)NC1CCCC1)c1ccncc1)c1ccco1 (stereo unspecified)	none
Cc1ccc(-c2nc3ccccc3nc2NN)cc1	M18AAP inhibitor 31
CC(C)OC(=O)c1cc2ccccc2[nH]1	none
CC(=O)c1ccc(NC(=O)COC(=O)c2c3c(nc4ccccc24)/C(=C\c2cccs2)CCC3)cc1	EBNA-1 inh 44
CCOC(=O)C1=C(O)c2ccccc2C(=O)/C1=C\c1ccc(CC)cc1	PfG6PD inh 93.8 (no result: Apaf-1 inh, UBC13 polyUb)
Cc1ccc(S(=O)(=O)N(C(=O)c2ccncc2)c2ccc(OC(=O)c3ccncc3)c3ccccc23)c(C)c1	PfG6PD inh 73
CCCC1=NN2C(=N)/C(=C\c3ccc(SCc4ccco4)o3)C(=O)N=C2S1	EBNA-1 inh 49.9, ZTA DNA inh 60.8
Cn1nc(-c2ccccc2)nc1-c1ccccc1	none (no result: M18AAP inhibitor)
CN=c1scc(C)n1/N=C/c1cc(Br)c(O)c(OC)c1	M18AAP inhibitor 28.0
O=C1C=C(Nc2ccc(O)cc2)C(=O)c2ccccc21	none
CC(=O)/C(=N\Nc1ccccc1)Sc1cccc2cccnc12	M18AAP inhibitor 30.9
O=C(O)c1ccc(/C=N/n2c(C3CCCCC3)n[nH]c2=S)cc1	M18AAP inhibitor 30
C/C(=N/Nc1ccc(C(=O)O)cc1)c1ccc(O)c(O)c1O	M18AAP inhibitor 51.5
CNC(CC(=O)c1ccc([N+](=O)[O-])cc1)C(Cl)(Cl)Cl (stereo unspecified)	PfG6PD inh 70.0 (no result: Apaf-1 inh, UBC13 polyUb)
CC1CCC(NC(=O)C2CCC(CNS(=O)(=O)c3ccccc3)CC2)CC1 (stereo unspecified)	none (no result: EBNA-1 inh, ZTA DNA inh)
CCOc1cc(CNc2ccc(N3CCOCC3)cc2)cc(Br)c1OCC	none
O=C1C[C@@H]2c3c(cccc3CN1Cc1ccc(Cl)cc1)C[C@@H](O)[C@H]2O	none (no result: EBNA-1 inh, ZTA DNA inh, Apaf-1 inh, M18AAP inhibitor, UBC13 polyUb)
Cc1ccc2occ(/C=N/O)c(=O)c2c1	none
CNC(=S)N/N=C/c1c(Cl)cccc1Cl	none
O=[N+]([O-])c1ccccc1N/N=C/c1cccc(O)c1O	M18AAP inhibitor 30
